About 460 (18%) of roughly 2,500 compounds were called active. The list is a sample of the results. A number with no mark means an inactive call.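 How the source made its calls: active means mean activation above a cutoff of low control average plus 3 SD from the earlier screen (cut at about 12% in these data); inactive means the rest.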

The test can be described thus: compound fluorescence interference without thin filaments, confirmation, artefact control for cardiac RTF calcium sensitizer project, biochemical (AID 504382). The conditions noted are these: IANBD fluorescence interference counterscreen, buffer, EC20 Ca2+; at 7.2 µM; active compounds read high; scaled: EC20 calcium 0, EC100 calcium 100. Summed up: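 Doses – one dose of 7.2 µM, 0.7% DMSO · Buffer or medium – MOPS/KCl/MgCl2/EGTA/NTA/DTT buffer, pH 7.2 · Probe or stimulus – Ca2+ fixed at EC20, 0.472 mM · Measured by – fluorescence intensity, excitation 480 nm, emission 540 nm · Read-out – fluorescence interference versus control range · Timing – 15 min compound exposure at 25 °C · Replication – triplicate wells per compound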
(In general: The purpose of a counterscreen is to sort out artefacts and off-target activity.)
As for `O=c1c(/C=C(\O)c2ccc(F)cc2)nc2ccccc2n1-c1ccccc1`, the fluorescence artifact activation was 0.04%.

On to `O=C(C1=C(O)C(=O)N(c2nccs2)C1c1ccccc1)c1cc2ccccc2o1` (stereo not drawn), for which the fluorescence artifact activation was -0.02%.

As to `Cc1ncn(C23CC4CC(CC(C4)C2)C3)n1`, the fluorescence artifact activation was 0%.

Consider `O=C(C1=C(O)C(=O)N(CCN2CCOCC2)C1c1ccc([N+](=O)[O-])cc1)c1cccs1` (stereo not drawn), for which the fluorescence artifact activation is 10.2%.

For `CCN(c1ccc(N=Cc2c(O)n(Cc3ccc(OC)cc3)c(=O)c3ccccc23)cc1)C(C)C`, the fluorescence artifact activation was 2.13%.

Consider `S=C1NC2=C(CCCC2=C2SCCCS2)C(c2ccccc2)N1` (stereo not drawn), for which the fluorescence artifact activation is 0.29%.

As to `CCOC(=O)C1(CCc2ccccc2)CCN(C(=O)c2occc2C)CC1`, the fluorescence artifact activation was 3.37%.

As for `Oc1ccc2ccccc2c1C=NCc1cn2ccsc2n1`, the fluorescence artifact activation is -0.01%.

With `O=C(NCc1nnc(SCC(=O)N2CCCCCC2)o1)c1ccco1`, the fluorescence artifact activation is 8.13%.

Take `COc1ccc(-[n+]2c(C)cc(/C=C3\Sc4ccccc4N3C)cc2C)cc1`: the fluorescence artifact activation was 50.7% (active).

With `CCOC(=O)c1[nH]c2ccc(OCC)cc2c1CCCN1C(=O)c2ccccc2C1=O`, the fluorescence artifact activation was 87.1% (active).

`O=C(NC1CCCCC1)c1cc2nc3c(c(C(F)(F)F)n2n1)CCCC3`: the fluorescence artifact activation was 7.01%.

In the case of `C[C@H](CO)N1C[C@H](C)[C@@H](CN(C)Cc2ccncc2)Oc2c(NS(=O)(=O)c3ccc(F)cc3)cccc2C1=O`, the fluorescence artifact activation is 0.19%.

In the case of `CCN(CC)c1ccc(/C=C(\C#N)C(N)=S)cc1`, the fluorescence artifact activation is 16.2% (active).

Turning to `N#Cc1cccc(NC(=S)Nc2ccccc2)c1`, the fluorescence artifact activation is 0.03%.

With `CCOc1ccc(C(C(=O)NC2CCCCC2)N(C(=O)Cc2cccs2)c2ccc(-n3cnnn3)c(OC)c2)cc1` (stereo not drawn), the fluorescence artifact activation is 0.09%.

On to `c1ccc(-n2ncc(-c3nn[nH]n3)n2)cc1`, for which the fluorescence artifact activation was 48.8% (active).

Consider `O=C1c2ccccc2C(Nc2cccnc2)N1Cc1ccccc1Cl` (stereo not drawn), for which the fluorescence artifact activation is 10.4%.

On to `COc1ccc(/C=C2\CC/C(=C\c3ccc(OC)cc3OC)C2=O)c(OC)c1`, for which the fluorescence artifact activation is 9.84%.

With `COc1ccc(CC(=O)N(C)Cc2cccc(F)c2)cc1S(=O)(=O)N1CCOCC1`, the fluorescence artifact activation is 0.26%.

In the case of `CN1CC=C2C(C#N)=C(N)C(C#N)(C#N)[C@H](c3ccoc3)[C@H]2C1`, the fluorescence artifact activation was 8.68%.

Turning to `C=C(C)c1cccc(C(C)(C)NC(=O)Nc2cccnc2)c1`, the fluorescence artifact activation is 5%.

Take `CCNC(=O)NNC(=O)C1CC(c2cccs2)=NO1` (stereo not drawn): the fluorescence artifact activation was 0%.

In the case of `CCCn1c(=O)c(C(=O)NNC(=O)c2ccccc2[N+](=O)[O-])c(O)c2ccccc21`, the fluorescence artifact activation is 5.02%.

With `C=CCn1c(C)cc(-c2csc(N)n2)c1C`, the fluorescence artifact activation was 2.95%.

Take `O=C(NC1CCCCC1)c1ccccc1NC(=S)NC(=O)C1CCC1`: the fluorescence artifact activation is 8.42%.

On to `Cc1cc(C(=O)O)ccc1-c1ccc(/C=C2\SC(=O)N(CC(=O)Nc3ccc4c(c3)OCO4)C2=O)o1`, for which the fluorescence artifact activation was 0.42%.

Turning to `CCOc1ccc(NC(=O)C2CC(=O)N=C(N)S2)cc1` (stereo not drawn), the fluorescence artifact activation is 0.11%.

Regarding `Cc1ccccc1N(CC(N)=O)S(C)(=O)=O`, the fluorescence artifact activation was -0.02%.

For `CCc1ccc(C(=O)Nc2cccnc2Oc2ccc(Cl)cc2)cc1`, the fluorescence artifact activation was 3.19%.

In the case of `Cc1csc(NS(=O)(=O)c2cccc([N+](=O)[O-])c2)n1`, the fluorescence artifact activation was 0.08%.

`CCOC(=O)c1ccc(NC(=O)c2cc3c(C)nn(-c4ccccc4Cl)c3s2)s1`: the fluorescence artifact activation was 1.59%.

Regarding `COc1ccccc1C(=O)NNC(=O)CCCN1C(=O)/C(=C/c2cccs2)SC1=S`, the fluorescence artifact activation is -0.02%.

As to `COc1cc([C@@H]2[C@H]3CN(C)CC=C3C(C#N)=C(N)C2(C#N)C#N)cc2c1OCO2`, the fluorescence artifact activation was 0.14%.

For `N#CCCN(C(=O)c1ccco1)c1ccccc1`, the fluorescence artifact activation was 1610% (active).

For `CCOC(=O)c1cc2n(c1N)-c1ccccc1C2=O`, the fluorescence artifact activation was 19.5% (active).

For `Cc1cc(S(=O)(=O)NC(C)C)ccc1OCC(=O)NCc1ccccc1`, the fluorescence artifact activation was 0.08%.

As for `Cc1c(Br)c(C(=O)N2CCc3ccccc32)nn1C`, the fluorescence artifact activation is 0.13%.

As for `O=C1/C(=C\c2cc(Cl)c(O)c(Cl)c2)SC(=S)N1Cc1ccccc1`, the fluorescence artifact activation is -0.11%.

Take `Cc1ccccc1-c1noc(-c2cccs2)n1`: the fluorescence artifact activation is 5.07%.

Take `CN(C)c1ccc(/C=C(/C#N)C(=O)Nc2nc3c(s2)CCN(Cc2ccccc2)C3)cc1`: the fluorescence artifact activation was 0.06%.

For the compound `COC(=O)[C@H](C)NC(=O)c1cc2c(cn1)[nH]c1ccccc12`, the fluorescence artifact activation is 0.32%.

With `N#C/C(=C/c1ccc(N2CCCCCC2)o1)c1cccc(F)c1`, the fluorescence artifact activation was 33.8% (active).

With `NC(=O)c1c[nH]c2ccccc12`, the fluorescence artifact activation is 288% (active).

For `O=C1S/C(=C\c2ccc(N3CCOCC3)o2)C(=O)N1Cc1ccc(F)cc1`, the fluorescence artifact activation was -0.07%.

On to `CCCCN1C(=O)/C(=C/C=C2/CC(C)(C)CN2C)SC1=S`, for which the fluorescence artifact activation is -0.02%.

As to `O=C(O)c1cccc(-c2ccc(/C=N/Nc3ccc([N+](=O)[O-])cc3)o2)c1`, the fluorescence artifact activation is 1.4%.

For `CCCCCCCC(=O)Nc1ccc(S(=O)(=O)Nc2nccs2)cc1`, the fluorescence artifact activation is 12.5% (active).

In the case of `CSC(=NCc1ccco1)NC#N`, the fluorescence artifact activation is 0.12%.

For the compound `CN1CCN(/N=C/c2ccc(OCc3ccccc3)cc2)CC1`, the fluorescence artifact activation is 107% (active).

As for `N#Cc1c(NC(=O)/C=C/C(=O)O)sc2c1CCN(Cc1ccccc1)C2`, the fluorescence artifact activation was 0.08%.

With `O=C(N/C(=C/c1cn(-c2ccccc2)nc1-c1ccccc1)C(=O)N1CCOCC1)c1ccc(Cl)cc1Cl`, the fluorescence artifact activation was 3.44%.

Take `Cc1ccc(CNc2cccnc2)cc1`: the fluorescence artifact activation was 0.43%.

As to `COCCNC(=O)[C@H]1C[C@@H]1[C@H](NP(=O)(c1ccccc1)c1ccccc1)c1ccccc1`, the fluorescence artifact activation was 1400% (active).

`COc1cccc(CNC(=O)CN(C)S(=O)(=O)c2ccc3c(c2)c(=O)n(C)c(=O)n3C)c1`: the fluorescence artifact activation was 0.24%.

For `CCOC(=O)Cc1csc(N(C)C)n1`, the fluorescence artifact activation is 0.08%.

`O=C1c2cccc3c(N4CCCCC4)ccc(c23)C(=O)N1c1ccccc1O`: the fluorescence artifact activation was -0.03%.

As to `Cc1ccc2nc(/C(C#N)=C/c3ccc(-c4ccccc4C(=O)O)o3)[nH]c2c1`, the fluorescence artifact activation was 0.32%.

For the origin of these results see PubChem BioAssay AID504382 (The Scripps Research Institute Molecular Screening Center, 2011).
